Positions count from the first letter of the chain named. pIC50: −log10 of the molar value. Active and inactive are the calls of the source. No cut-off for these calls is given here.
What was measured:
[1] = molecular target: T1, Aldo-keto reductase family 1 member C3 (Homo sapiens, UniProt P42330); experiment: Inhibition of recombinant AKR1C3 (unknown origin) assessed as decrease in oxidation of 1-acenaphthenol substrate by spectrophotometric analysis
T1 sequence (P42330 whole entry): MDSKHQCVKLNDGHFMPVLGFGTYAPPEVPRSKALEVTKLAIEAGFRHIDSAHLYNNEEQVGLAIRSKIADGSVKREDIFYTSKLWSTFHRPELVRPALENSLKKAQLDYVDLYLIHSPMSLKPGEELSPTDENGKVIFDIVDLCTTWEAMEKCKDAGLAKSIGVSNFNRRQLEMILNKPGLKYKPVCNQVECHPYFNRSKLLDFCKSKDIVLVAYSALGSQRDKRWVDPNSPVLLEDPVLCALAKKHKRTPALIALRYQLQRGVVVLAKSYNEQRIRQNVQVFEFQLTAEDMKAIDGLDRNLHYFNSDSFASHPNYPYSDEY

[2] = molecular target: T2, Aldo-keto reductase family 1 member C2 (Homo sapiens, UniProt P52895); experiment: Inhibition of recombinant AKR1C2 (unknown origin) assessed as decrease in oxidation of 1-acenaphthenol substrate by spectrophotometric analysis
T2 sequence (P52895 whole entry): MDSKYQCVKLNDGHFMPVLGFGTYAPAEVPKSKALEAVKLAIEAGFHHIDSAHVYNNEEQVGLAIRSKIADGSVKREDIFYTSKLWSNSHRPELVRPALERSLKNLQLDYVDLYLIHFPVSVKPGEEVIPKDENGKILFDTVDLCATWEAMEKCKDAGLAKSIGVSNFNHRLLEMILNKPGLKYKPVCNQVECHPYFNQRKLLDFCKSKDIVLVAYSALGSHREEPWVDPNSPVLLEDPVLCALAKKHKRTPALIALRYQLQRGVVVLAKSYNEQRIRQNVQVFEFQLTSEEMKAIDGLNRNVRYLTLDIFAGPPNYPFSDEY
Outline: (§1)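 IC50 measured for compounds giving over 50% inhibition at 100 μM. Assay uses 1-acenaphthenol oxidation with 2.3 mM NAD⁺ in pH 9.0 100 mM phosphate buffer with 0.005% Triton X-114 and 5% DMSO. AKR1C1 runs at 30 μM substrate and 0.3 μM enzyme; AKR1C2 at 50 μM substrate and 0.2 μM enzyme. Initial rates come from NADH at 340 nm. IC50 is read from log[inhibitor] versus % inhibition plots.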

[3] = molecular target: T3, Aldo-keto reductase family 1 member C2 (Homo sapiens) (UniProt P52895); experiment: Inhibition of recombinant AKR1C2 (unknown origin) assessed as decrease in oxidation of 1-acenaphthenol substrate at 100 uM by spectrophotometric analysis
T3 sequence (whole entry): T2 sequence (P52895 whole entry)
Outline: (§2)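 Single-point screen at 100 μM compound. Recombinant enzyme oxidizes 1-acenaphthenol with 2.3 mM NAD⁺ in 100 mM phosphate buffer pH 9.0, 0.005% Triton X-114, 5% DMSO. AKR1C1: 30 μM substrate (Km), 0.3 μM enzyme. AKR1C2: 50 μM substrate (Km), 0.2 μM enzyme. NADH formation read at 340 nm from initial velocities. Result given as % inhibition.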

[4] = molecular target: T4, Aldo-keto reductase family 1 member C1 (Homo sapiens) (UniProt Q04828); experiment: Inhibition of human recombinant AKR1C1 expressed in Escherichia coli assessed as decrease in oxidation of 1-acenaphthenol substrate at 100 uM by spectrophotometric analysis; outline: as §2
T4 sequence (whole entry): T2 sequence (P52895 whole entry) with V38T, H47R, V54L, S87C, M151V, H170R, L172Q

[5] = molecular target: T5, Aldo-keto reductase family 1 member C1 (Homo sapiens, UniProt Q04828); experiment: Inhibition of human recombinant AKR1C1 expressed in Escherichia coli assessed as decrease in oxidation of 1-acenaphthenol substrate by spectrophotometric analysis; outline: as §1
T5 sequence (Q04828 whole entry): T2 sequence (P52895 whole entry) with V38T, H47R, V54L, S87C, M151V, H170R, L172Q

Work on `COc1ccc(/C=C(/C(=O)O)c2cccc3ccccc23)cc1OC` yielded a pIC50 [1] of 3.89, a pIC50 [2] of 4.62 and an inhibition [3] of 77.8%. The inhibition [4] was 29.4%.
Work on `COc1cc(/C(=C\c2ccc3ccccc3c2)C(=O)O)cc(OC)c1OC` yielded an inhibition [3] of 15.9% and an inhibition [4] of 9.6%.
`CS(=O)(=O)c1ccc(/C=C(/C(=O)O)c2ccc(Cl)cc2)cc1` was tested, and the pIC50 [1] was 4.06, the pIC50 [2] was 4.57 and the inhibition [3] was 63.4%. It also gave a pIC50 [5] of 4.80 and an inhibition [4] of 89.6%.
`CSc1ccc(/C=C(/C(=O)O)c2ccc(S(C)(=O)=O)cc2)cc1` gave a pIC50 [1] of 5.24, an inhibition [3] of 14.4% and an inhibition [4] of 43.8%.
`CS(=O)(=O)c1ccc(/C(=C\c2cccc(Br)c2)C(=O)O)cc1` gave a pIC50 [1] of 4.87, a pIC50 [2] of 4.13 and an inhibition [3] of 58.3%. It also gave an inhibition [4] of 34.8%.
`CSc1ccc(/C=C(/C(=O)O)c2cccc(Cl)c2)cc1` showed a pIC50 [1] of 4.77, a pIC50 [2] of 4.68 and an inhibition [3] of 78.3%. For the same compound, the pIC50 [5] was 4.72 and the inhibition [4] was 81.7%.
`CS(=O)(=O)c1ccc(/C(=C\c2ccc(F)cc2)C(=O)O)cc1` was tested, and the pIC50 [1] was 4.37, the inhibition [3] was 9.2% and the inhibition [4] was 21%.
In the case of `CC(=O)O[C@]1(C(C)=O)CC[C@H]2[C@@H]3C[C@H](C)C4=CC(=O)CC[C@]4(C)[C@H]3CC[C@@]21C` [MEDROXYPROGESTERONE ACETATE], the pIC50 [1] was 6.52, the pIC50 [2] was 5.39 and the pIC50 [5] was 5.74.
In the case of `COc1cc(/C=C(/C(=O)O)c2ccc(S(C)(=O)=O)cc2)cc(OC)c1OC`, the inhibition [3] was “inactive” and the inhibition [4] was “inactive”.
`COc1cc(/C(=C\c2cccc(F)c2)C(=O)O)cc(OC)c1OC` was tested, and the pIC50 [2] was 4.11, the inhibition [3] was 55.9% and the inhibition [4] was 7.8%.
`CS(=O)(=O)c1ccc(/C=C(/C(=O)O)c2ccc(F)cc2)cc1` gave a pIC50 [2] of 4.35, an inhibition [3] of 69.7% and a pIC50 [5] of 4.63. It also gave an inhibition [4] of 86.1%.
For `CS(=O)(=O)c1ccc(/C(=C\c2ccc(Br)cc2)C(=O)O)cc1`, the pIC50 [1] was 5.31, the inhibition [3] was 19.2% and the inhibition [4] was 28.7%.
With `CC(=O)NS(=O)(=O)c1ccc(/C=C(/C(=O)O)c2ccccc2)cc1` the pIC50 [2] was 4.60, the inhibition [3] was 87.3% and the pIC50 [5] was 5.06. It also gave an inhibition [4] of 97.8%.
Compound `CSc1ccc(/C=C(/C(=O)O)c2ccccc2)cc1` has a pIC50 [1] of 4.52, a pIC50 [2] of 4.39 and an inhibition [3] of 59.1%. The pIC50 [5] was 4.91 and the inhibition [4] was 87%.
In the case of `CS(=O)(=O)c1ccc(/C(=C\c2ccc(Cl)cc2)C(=O)O)cc1`, the pIC50 [1] was 4.97, the inhibition [3] was 24.3% and the inhibition [4] was 34.7%.
`CS(=O)(=O)c1ccc(/C=C(/C(=O)O)c2ccc3c(c2)OCO3)cc1` gave an inhibition [3] of 24.2% and an inhibition [4] of 45.2%.
For `COc1ccc(/C=C(/C(=O)O)c2cc(OC)c(OC)c(OC)c2)cc1OC(C)=O`, the inhibition [3] was 3.2% and the inhibition [4] was 8%.
`CC(=O)NS(=O)(=O)c1ccc(/C=C(/C(=O)O)c2ccc(S(C)(=O)=O)cc2)cc1` was tested, and the inhibition [3] was 10.6% and the inhibition [4] was 5.9%.
`CS(=O)(=O)c1ccc(/C(=C\c2cccc(Cl)c2)C(=O)O)cc1` showed a pIC50 [1] of 4.77, an inhibition [3] of 43% and an inhibition [4] of 44.5%.
In the case of `CS(=O)(=O)c1ccc(/C(=C\c2ccc(O)cc2)C(=O)O)cc1`, the inhibition [3] was “inactive” and the inhibition [4] was “inactive”.
Work on `COc1ccc(/C=C(/C(=O)O)c2cc(OC)c(OC)c(OC)c2)cc1F` yielded an inhibition [3] of 9.9% and an inhibition [4] of -5.2%.
In the case of `COc1ccc(/C=C(/C(=O)O)c2cc(OC)c(OC)c(OC)c2)cc1O`, the pIC50 [1] was 3.92, the inhibition [3] was 20.6% and the inhibition [4] was 14.4%.
`Cc1ccc(/C=C(/C(=O)O)c2ccc(S(C)(=O)=O)cc2)cc1` was tested, and the pIC50 [1] was 4.87, the inhibition [3] was 1.1% and the inhibition [4] was “inactive”.
In the case of `CS(=O)(=O)c1ccc(/C(=C\c2ccccc2)C(=O)O)cc1`, the pIC50 [1] was 4.16, the inhibition [3] was 27.3% and the inhibition [4] was 26.3%.
For `CS(=O)(=O)c1ccc(/C(=C\c2cccc(F)c2)C(=O)O)cc1`, the pIC50 [1] was 4.41, the inhibition [3] was 27% and the inhibition [4] was 15.4%.
`CSc1ccc(/C=C(/C(=O)O)c2ccc(Cl)cc2)cc1` showed a pIC50 [1] of 5.08, a pIC50 [2] of 4.56 and an inhibition [3] of 75.2%. It also gave a pIC50 [5] of 5.18 and an inhibition [4] of 88.1%.
In the case of `CSc1ccc(-c2ccc(/C=C(/C(=O)O)c3ccc(S(C)(=O)=O)cc3)cc2)cc1`, the inhibition [3] was 57.4% and the inhibition [4] was 64.7%.
Work on `COc1ccc(/C=C(/C(=O)O)c2cc(OC)c(OC)c(OC)c2)cc1` yielded an inhibition [3] of 4.3% and an inhibition [4] of 15.1%.
Work on `CS(=O)(=O)c1ccc(/C(=C\c2ccc(C(F)(F)F)cc2)C(=O)O)cc1` yielded a pIC50 [1] of 4.63, an inhibition [3] of 18.4% and an inhibition [4] of 3.5%.
Compound `CS(=O)(=O)c1ccc(/C(=C\c2ccc(O)c(O)c2)C(=O)O)cc1` has a pIC50 [1] of 4.48, an inhibition [3] of 27.2% and an inhibition [4] of 46.5%.
`COc1ccc(/C=C(/C(=O)O)c2ccc(S(C)(=O)=O)cc2)cc1` was tested, and the pIC50 [1] was 4.43, the inhibition [3] was “inactive” and the inhibition [4] was “inactive”.
`O=C(O)/C(=C/c1ccccc1)c1ccccc1` showed an inhibition [3] of 47.5%, a pIC50 [5] of 5.10 and an inhibition [4] of 90.1%.
For `CS(=O)(=O)c1ccc(/C=C(/C(=O)O)c2ccccc2)cc1`, the pIC50 [1] was 3.86, the pIC50 [2] was 4.46 and the inhibition [3] was 61.4%. It also gave a pIC50 [5] of 4.51 and an inhibition [4] of 77.6%.
Compound `CS(=O)(=O)c1ccc(/C=C(/C(=O)O)c2cccc(Cl)c2)cc1` has a pIC50 [1] of 4.12, a pIC50 [2] of 4.64 and an inhibition [3] of 66.4%. The pIC50 [5] was 4.71 and the inhibition [4] was 75.9%.
In the case of `CS(=O)(=O)c1ccc(/C=C(/C(=O)O)c2ccc(S(C)(=O)=O)cc2)cc1`, the pIC50 [1] was 4.29, the inhibition [3] was “inactive” and the inhibition [4] was “inactive”.
For `CS(=O)(=O)c1ccc(/C(=C\c2cccc(O)c2)C(=O)O)cc1`, the inhibition [3] was “inactive” and the inhibition [4] was “inactive”.
Compound `COc1ccc(/C=C(/C(=O)O)c2cc(OC)c(OC)c(OC)c2)cc1OC` has an inhibition [3] of 0.6% and an inhibition [4] of 6.1%.
In the case of `CCc1ccc(/C=C(/C(=O)O)c2ccc(S(C)(=O)=O)cc2)cc1`, the pIC50 [1] was 4.87, the inhibition [3] was “inactive” and the inhibition [4] was “inactive”.
`COc1ccc(/C=C(/C(=O)O)c2ccc3ccccc3c2)cc1OC` was tested, and the pIC50 [1] was 4.41, the inhibition [3] was 39.6% and the inhibition [4] was 9.7%.
Work on `COc1cc(/C(=C\c2cccc3ccccc23)C(=O)O)cc(OC)c1OC` yielded an inhibition [3] of 13.8% and an inhibition [4] of 6.4%.
`COc1cc(/C(=C\c2cccc(OC(C)=O)c2)C(=O)O)cc(OC)c1OC` gave an inhibition [3] of 27% and an inhibition [4] of 40%.
